Compound activity from PubChem.
The list is not random: actives were taken first. Their share in the collection is about 0.99%.
GC-B act: GC-B (human) receptor activation; P20594; HEK293-GC-B cells, CNP EC30, cGMP TR-FRET; 0% at EC30 CNP, 100% saturating CNP; activation, % at 10 µM; 370,000 tested, 0.11% active;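 active = activation at 10 µM reaching about 35% in either raw or pattern-adjusted values, limit read from the data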
FN deposition inh: fibronectin deposition inhibition | AH1F fibroblasts, Alexa488-fibronectin deposition fluorescence, overnight | inhibition, % at 12.6 µM | 350,000 tested, 0.086% active | AID 743247;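 active = mean inhibition across replicates of 30% or more, regardless of how many single replicates reach that level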;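 note: positive control wells lacked labelled fibronectin entirely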
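Material: AH1F fibroblast monolayer depositing Alexa488-labelled fibronectin into matrix / Amount: 10000 AH1F cells per well / Signal: fluorescence 485/525 nm / Medium: DMEM, 2% serum / Compound: single dose, pinned / Incubation: 1 h cell adhesion before compound, then overnight fibronectin incubation / Reagent: Alexa488-FN, 24 nM final / Read-out: inhibition of fibronectin deposition signal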
GC-A act: GC-A (human) enzyme activation | P16066 | HEK293 GC-A cells, cGMP TR-FRET, EC30 ANP; 0% at EC30 ANP, 100% saturating ANP | activation, % at 10 µM | 370,000 tested, 0.14% active | AID 1671463; in the data active = activation above about 40%
CaV13 ICDI inh: Primary screen for inhibitors of IQ motif and Ca2+-dependent inactivation inhibitor domain binding in CACNA1D, Förster resonance energy transfer in living cells, … | HEK cells, CFP/YFP FRET ICDI-IQ, plate reader, 10 min; percent FRET-ratio fall versus neutral wells | inhibition, % at 12.3 µM | 340,000 tested, 0.098% active | AID 743397;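 active = mean replicate inhibition of at least 30% and at least 1% of replicates passing that level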;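 note: 0% = median of the neutral control wells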
NSD2 HMT inh: blocks human histone methyltransferase NSD2 | O96028 | NSD2 peptide methylation, AlphaScreen, 120 min | inhibition, % at 12.5 µM | 310,000 tested, 0.54% active | AID 743445; in the data active = inhibition above about 50%
CASP6 VEID inh: inhibitors of human caspase-6. purified caspase-6, Z-VEID-R110 cleavage fluorescence. 350,000 tested, 0.53% active. inhibition, % at 12.5 µM. P55212;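 active = mean inhibition across replicates at least about 35%, with every replicate also reaching that limit, limit read from the data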;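 note: 0% = median of neutral control wells and 100% = no fluorescence left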
An asterisk follows results filed as active; x = no result shown; + = active, no number; ! = not active in a repeat.

SMILES	GC-B act	FN deposition inh	GC-A act	CaV13 ICDI inh	NSD2 HMT inh	CASP6 VEID inh
Cn1c(=O)[nH]c(=O)c2c1nc(CN1CCOCC1)n2Cc1ccccc1	2	x	-2	-9	-3	51*
COc1ccc(CN(C)C[C@@H]2Oc3c(NC(=O)Nc4ccc(F)cc4)cccc3C(=O)N([C@@H](C)CO)C[C@H]2C)cc1	x	x	x	x	x	2
Cc1ccccc1NC1=C/C(=N\S(=O)(=O)c2ccc(C(=O)O)cc2)c2ccccc2C1=O	-4	4	3	-7	139*	99*
CCN1CCN(C2=C(NS(=O)(=O)c3ccc(C)cc3)C(=O)c3ccccc3C2=O)CC1	-6	-4	-5	-2	51*	62*
CC(Sc1cnc2ccccc2n1)C(=O)O (stereo unspecified)	11	1	18	-4	1	x
O=C(Nc1ccc2c(c1)OCO2)N[C@H]1C=C[C@@H](CC(=O)N2CCN(c3ccccc3)CC2)O[C@H]1CO	x	3	x	x	x	-1
Cc1nc2c(nc1C)C(=O)c1ccccc1C2=O	-5	-4	9	-7	48	36*
CC(=O)c1sc(C(=O)O)c(-c2ccco2)c1-c1ccco1	-5	2	2	-19	37	64*
COc1ccccc1NC(=O)c1ccccc1S(=O)(=O)c1ccc([N+](=O)[O-])cc1	5	x	-8	x	3	40*
Cc1ccc(S(=O)(=O)OCC(=O)Nc2ccc(C(=O)O)c(O)c2)cc1	3	4	3	-3	x	79*
CO[C@H]1CN(C)C(=O)c2ccc(NC(=O)Nc3ccc(Cl)c(Cl)c3)cc2OC[C@H](C)NC[C@@H]1C	x	31*!	x	x	x	-1
CC(CC(=O)Nc1ccc2c(c1)c(=O)n(C)n2-c1cccs1)c1ccccc1 (stereo unspecified)	3	8	-1	-5	-4	37*
CN(C)Cc1c(O)ccc2c3c(c(=O)oc12)CCCCC3	8	x	7	-5	1	x
COc1c(-c2ccc(O)c(O)c2)oc2cc(O)cc(O)c2c1=O	-11	x	-4	x	x	48*
O=C(C[C@@H]1CC[C@@H]2[C@H](COC[C@H](O)CN2Cc2cc(F)ccc2F)O1)N1CCc2ccccc2C1	x	6	x	x	x	-1
CCCn1c2ccccc2c2nnc(SCCN3CCOCC3)nc21	8	8	3	-1	-2	43*
Cc1ccc(C(=O)OCC(=O)Nc2c(C)nn(-c3ccccc3)c2C)c(O)c1	10	-3	1	51*	-1	-3
CNCCCC1c2ccccc2C=Cc2ccccc21	-21	-4	-28	-5	x	3
C[C@@]12C(=O)OC(=O)[C@]1(C)C1CCC2O1	1	41*	0	-5	x	-9
C[C@H](CO)N1C[C@H](C)[C@H](CN(C)C(=O)c2cccc(F)c2)Oc2ncc(-c3ccccc3)cc2C1=O	x	34*	x	x	x	x
Cc1cc(C)n(CCNC(=O)C2CCC(=O)N(Cc3ccc(Cl)cc3)C2)n1 (stereo unspecified)	-4	0	3	-2	-1	63*
COc1ccc(S(=O)(=O)/N=C2\C=C(Nc3ccc(O)cc3)C(=O)c3ccccc32)cc1	-8	36*	-13	-4	51*	78*
CO[C@H]1CN(C)C(=O)c2cc(NC(=O)Nc3ccc(Cl)c(Cl)c3)ccc2OC[C@@H](C)NC[C@@H]1C	x	32*!	x	x	x	x
CC(=O)N1CCN(C(=S)c2ccc(-c3ccc(Cl)cc3)o2)CC1	48*	x	43*	0	2	x
CO[C@@H]1CN(C)C(=O)c2ccc(NS(=O)(=O)c3ccccc3)cc2OC[C@H](C)N(C(=O)NC(C)C)C[C@H]1C	x	9	x	x	x	0
SMILES	GC-B act	FN deposition inh	GC-A act	CaV13 ICDI inh	NSD2 HMT inh	CASP6 VEID inh
CN1c2ccc(-c3cccc(F)c3)cc2[C@@H]2[C@@H](CCN2C(=O)Cc2ccccc2)[C@@H]1CO	x	1	x	x	x	-4
COc1cc2c(cc1OC)CN(CCC(=O)c1ccc(Br)cc1)CC2	-11	-10	42*	x	2	0
CN1CCc2c(sc(NC(=O)c3cc(Cl)sc3Cl)c2C(N)=O)C1	-16	-3	3	+	x	-2
Cc1ccccc1NC(=O)c1ccc(Cl)c(NC(=O)C2CCCC2)c1	x	x	x	x	0	x
O=C(NCCS(=O)(=O)N1CCN(c2ccc(F)cc2)CC1)c1ccc(Br)o1	-3	34*	-2	-3	1	0
O=C(ONC(=O)C1CCCCC1C(=O)NOC(=O)c1ccccc1)c1ccccc1 (stereo unspecified)	9	2	-2	-9	-14	40*
CC(=O)c1ccc2c(c1)C1C=CCC1C(C(=O)O)N2 (stereo unspecified)	-3	x	-12	-4	128*	x
CO[C@H]1CN(C)C(=O)c2ccc(NC(=O)C3CC3)cc2OC[C@@H](C)N(CCC(F)(F)F)C[C@H]1C	x	-2	x	x	x	12
C[C@@H]1CN([C@@H](C)CO)C(=O)c2cc(NC(=O)NC3CCCCC3)ccc2O[C@@H]1CN(C)Cc1ccc(Oc2ccccc2)cc1	x	x	x	x	x	5
C[C@H](CO)N1C[C@H](C)[C@H](CN(C)S(C)(=O)=O)Oc2ccc(NC(=O)Nc3cccc4ccccc34)cc2C1=O	x	x	x	x	x	1
N#Cc1nc(Nc2cc(F)cc(F)c2)c2ncn(CC(F)F)c2n1	-9	7	14	-11	x	-2
COc1ccc(CNC(=S)Nc2cc(OC)ccc2OC)cc1	3	0	40*	-19	3	2
C[C@H](CO)N1C[C@H](C)[C@H](CN(C)C(=O)c2ccccn2)Oc2cc(C#Cc3ccccc3)ccc2S1(=O)=O	x	-9	x	x	x	-4
CN1C(=O)c2cc(NC(=O)Nc3ccc(F)cc3)ccc2OC[C@@H]2O[C@H](CC(=O)NC3CCC3)CC[C@@H]21	x	-12	x	x	x	1
CC1(C)Cc2c(c(-c3ccccc3)[nH]c(=O)c2C#N)CS1	4	x	0	x	0	-3
CNC(=O)C[C@@H]1CC[C@H]2[C@H](COc3ccc(NC(=O)c4ccccc4Cl)cc3C(=O)N2C)O1	x	-11	x	x	x	-2
Cc1ccc(S(=O)(=O)Nc2ccc3c(c2)C(=O)N([C@H](C)CO)C[C@H](C)[C@@H](CN(C)Cc2ccncc2)O3)cc1	x	x	x	x	x	0
O=C(CCS(=O)(=O)c1ccc(Br)cc1)N1CCCCCC1	-3	-7	0	-7	10	61*
